Holding throughout (assay type): functional
Assay [1] addresses T1, Glutamate receptor ionotropic, kainate (Rattus norvegicus) (UniProt P22756+Q01812+P42260+P42264+Q63273). As to the kind of experiment: Antagonist activity against rat KA receptor assessed by inhibition of kainate-induced membrane current at 1 uM. Set-up: scale not given: the % may be the effect or the level left. The procedure, abridged: (§1)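 Oocytes injected with native rat cerebral cortex mRNA were used. Membrane currents induced by 100 μM kainate were recorded with the test agent present (analogs at 100 μM; CNQX reference at 1 μM). Residual current is reported as a percentage of the kainate control. N = 2-7 oocyte preparations.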

The target in assay [2] is T1, Glutamate receptor ionotropic, kainate (Rattus norvegicus). The experiment in a line: Agonist activity at rat KA receptor assessed by generation of membrane current at 100 uM relative to control.
For assay [3] the target is unchanged. The experiment in a line: Antagonist activity against rat KA receptor assessed by inhibition of kainate-induced membrane current at 100 uM. Also noted: scale not given: the % may be the effect or the level left. The procedure, abridged: as §1
The target in assay [4] is T2, Glutamate NMDA receptor (Rattus norvegicus) (UniProt P35439+Q00959+Q00960+Q00961+Q62645+Q8VHN2+Q9R1M7). The experiment in a line: Antagonist activity against rat NMDA receptor assessed by inhibition of NMDA plus glycine-induced membrane current at 100 uM. The procedure, abridged: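 In rat cortex mRNA-injected oocytes, analogs (100 μM) were tested against currents evoked by 100 μM NMDA plus 100 μM glycine.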

The target in assay [5] is T2, Glutamate NMDA receptor (Rattus norvegicus). As to the kind of experiment: Agonist activity at rat NMDA receptor in presence of glycine assessed by generation of membrane current at 100 uM relative to control. The gist of the method: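 Rat cortex mRNA-injected oocytes. The analog (100 μM) was applied in the presence of 100 μM glycine. The elicited current is expressed relative to a positive control of 100 μM NMDA plus 100 μM glycine.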

Assay [6] has as its target T1, Glutamate receptor ionotropic, kainate (Rattus norvegicus). As to the kind of experiment: Agonist activity at rat KA receptor assessed by generation of membrane current at 100 uM relative to control in presence of 10 uM cyclothiazide. The gist of the method: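 Oocytes were injected with rat cerebral cortex mRNA. Each analog at 100 μM was co-applied with 10 μM cyclothiazide (AMPA receptor desensitization inhibitor). Membrane current is given as a percentage of the 100 μM kainate control current, with and without cyclothiazide. N = 2-7 oocyte preparations.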

Activity calls are given as the source filed them. The calls are words filed in the database; no cut-off is given here.

With `N#Cc1cc2c(cc1[N+](=O)[O-])=NC(=O)C(=O)N=2`, in assay [1], the Activity is 38%.

Take `N[C@@H](C[C@@]1(C(=O)O)Cc2ccccc2O1)C(=O)O`: the outcome in assay [2] and in assay [4] was inactive. This compound also gave an Activity in assay [3] of 100%.

Turning to `Cc1ccc2c(c1)C[C@](C[C@H](N)C(=O)O)(C(=O)O)O2`, the outcome in assay [2] and in assay [4] was inactive. For the same compound, the Activity in assay [5] was found to be 44%; in assay [3], 72%.

For the compound `Cc1cccc2c1O[C@@](C[C@H](N)C(=O)O)(C(=O)O)C2`, the Activity in assay [2] came out at 6%; in assay [6] it was 13%; in assay [3], 95%. Besides, the result in assay [5] and in assay [4] was inactive.

On to `N[C@@H](C[C@]1(C(=O)O)Cc2ccccc2O1)C(=O)O`, for which the result in assay [2], in assay [5] and in assay [4] was inactive. In assay [3], this compound returned an Activity of 55%.

The values above are taken from ChEMBL document CHEMBL1146962, “Design, synthesis, and biological evaluation of a scaffold for iGluR ligands based on the structure of (-)-dysiherbaine” (Bioorg Med Chem Lett, 2006).
